Series [1] in a line: Oral bioavailability in mouse at 5 mg/kg. It is filed as ADME, organism-based. The settings on record: in vivo. In a few lines:
(§1)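 Single-compound PK. Intravenous dose 1 mg/kg given as a 60% PEG solution. Oral dose 5 mg/kg given as an aqueous suspension in 1% methylcellulose. Plasma clearance, steady-state volume of distribution, half-life and oral bioavailability were determined from these doses.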

Series [2] addresses Mitogen-activated protein kinase 9 (Homo sapiens, UniProt P45984). In words: Inhibition of JNK2 (unknown origin).
Series [3] can be described thus: Half life in cynomolgus monkey at 1 mg/kg, iv and 5 mg/kg, po. It counts as ADME, organism-based, Macaca fascicularis. The settings on record: in vivo. In a few lines:
as §1

Series [4] can be described thus: Half life in dog at 1 mg/kg, iv and 5 mg/kg, po. It is filed as ADME, organism-based, Canis lupus familiaris. The settings on record: in vivo. In a few lines: as §1
Series [5] has as its target T1, Dual specificity mitogen-activated protein kinase kinase 7 (Homo sapiens, UniProt O14733).
T1 sequence (O14733 whole entry): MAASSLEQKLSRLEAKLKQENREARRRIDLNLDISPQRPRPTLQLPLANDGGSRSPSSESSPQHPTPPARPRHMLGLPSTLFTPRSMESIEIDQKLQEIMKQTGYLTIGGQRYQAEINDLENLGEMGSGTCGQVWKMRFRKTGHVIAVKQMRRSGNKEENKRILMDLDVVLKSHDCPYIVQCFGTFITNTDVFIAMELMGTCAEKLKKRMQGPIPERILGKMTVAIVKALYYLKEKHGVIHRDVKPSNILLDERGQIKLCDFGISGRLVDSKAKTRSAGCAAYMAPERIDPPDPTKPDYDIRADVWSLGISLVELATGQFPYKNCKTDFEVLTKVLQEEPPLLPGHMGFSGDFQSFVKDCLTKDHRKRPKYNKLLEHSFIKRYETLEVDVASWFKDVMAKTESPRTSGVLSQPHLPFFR
In words: Inhibition of MKK7 (unknown origin).

Series [6] deals with Mitogen-activated protein kinase kinase kinase 9 (Homo sapiens, UniProt P80192). In words: Inhibition of MLK1 (unknown origin).
Chain of Mitogen-activated protein kinase kinase kinase 9 (P80192 whole entry): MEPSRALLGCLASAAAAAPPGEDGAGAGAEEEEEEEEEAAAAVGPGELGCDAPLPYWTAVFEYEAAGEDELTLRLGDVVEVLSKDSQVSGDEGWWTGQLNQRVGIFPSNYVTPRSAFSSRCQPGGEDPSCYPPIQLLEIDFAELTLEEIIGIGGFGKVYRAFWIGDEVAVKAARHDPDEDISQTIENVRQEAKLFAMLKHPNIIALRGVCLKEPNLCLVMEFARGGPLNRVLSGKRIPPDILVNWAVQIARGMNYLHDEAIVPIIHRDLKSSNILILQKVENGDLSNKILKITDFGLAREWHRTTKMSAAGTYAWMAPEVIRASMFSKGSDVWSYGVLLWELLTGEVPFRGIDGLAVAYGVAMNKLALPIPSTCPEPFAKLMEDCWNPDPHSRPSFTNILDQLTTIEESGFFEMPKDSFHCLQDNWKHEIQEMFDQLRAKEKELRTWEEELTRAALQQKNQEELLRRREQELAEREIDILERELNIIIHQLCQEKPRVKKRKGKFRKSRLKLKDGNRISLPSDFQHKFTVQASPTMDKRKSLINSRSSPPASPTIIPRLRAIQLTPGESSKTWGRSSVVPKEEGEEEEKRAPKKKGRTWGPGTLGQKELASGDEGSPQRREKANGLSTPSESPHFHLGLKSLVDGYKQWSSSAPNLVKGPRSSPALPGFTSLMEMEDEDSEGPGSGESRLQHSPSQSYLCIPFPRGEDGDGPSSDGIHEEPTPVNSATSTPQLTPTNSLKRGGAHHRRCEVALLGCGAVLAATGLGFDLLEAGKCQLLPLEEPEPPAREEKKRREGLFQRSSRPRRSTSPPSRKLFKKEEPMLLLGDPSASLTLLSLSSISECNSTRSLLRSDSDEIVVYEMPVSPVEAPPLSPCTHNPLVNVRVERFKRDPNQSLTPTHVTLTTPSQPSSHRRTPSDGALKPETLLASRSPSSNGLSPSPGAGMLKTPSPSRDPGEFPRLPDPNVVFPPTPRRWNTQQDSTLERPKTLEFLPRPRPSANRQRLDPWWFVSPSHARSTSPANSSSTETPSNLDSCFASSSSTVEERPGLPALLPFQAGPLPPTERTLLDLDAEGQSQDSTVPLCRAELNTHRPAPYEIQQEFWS
Series [7] in a line: Oral bioavailability in dog at 5 mg/kg. It is filed as ADME, organism-based, Canis lupus familiaris. The settings on record: in vivo. In a few lines: as §1
A further series concerns Mus musculus. The series can be described thus: Neuroprotective activity against po dosed C57Bl/6 mouse optic nerve crush model assessed as reduction of phosphorylated c-Jun level in retina administered 30 mins prior to nerve crush injury measured after 6 hrs by MSD ELISA. It is filed as functional, organism-based. In a few lines:
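C57Bl/6 mice dosed orally at two dose levels (MCT suspension) or vehicle, 30 min before optic nerve crush. Retinal p-c-Jun measured 6 h post-injury by MSD ELISA, expressed relative to uncrushed vehicle controls. N = 5 vehicle, 6 per treated group. Mean ± SEM.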

Series [8] can be described thus: (§2) Neuroprotective activity in E14.5 rat embryo DRG neurons. It is filed as functional. The settings on record: drg neuron. In short, it runs like this:
(§3)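 DRG neurons freshly dissected from E14.5 rat embryos, plated at 1200−2000 cells/well on an astrocyte monolayer in DMEM/F12 with N3 supplement, 0.18% glucose and 25 ng/mL NGF. 200 μM uridine and 100 μM 5-fluorodeoxyuridine added next day. Cultured 4 days before axon degeneration assay. IC50 reported.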

For the next series, the system named is DRG neuron. Described as §2. It counts as functional. In a few lines:
as §3

Series [9] can be described thus: Oral bioavailability in cynomolgus monkey at 5 mg/kg. It counts as ADME, organism-based, Macaca fascicularis. The settings on record: in vivo. In short, it runs like this:
as §1

In the next series the test system is MDR1. The series can be described thus: Apparent permeability from apical to basolateral side in MDCK cells expressing human MDR1 at 5 uM after 60 to 180 mins by LC-MS/MS analysis. It is filed as ADME, cell-based, Canis lupus familiaris. The following applies: dog.
Series [10] can be described thus: Half life in rat at 1 mg/kg, iv and 5 mg/kg, po. It is filed as ADME, organism-based. The following applies: in vivo. In a few lines: as §1
In series [11] the test system is T2, Receptor-type tyrosine-protein kinase FLT3 (Homo sapiens), P36888 [D835Y].
T2 sequence (whole entry): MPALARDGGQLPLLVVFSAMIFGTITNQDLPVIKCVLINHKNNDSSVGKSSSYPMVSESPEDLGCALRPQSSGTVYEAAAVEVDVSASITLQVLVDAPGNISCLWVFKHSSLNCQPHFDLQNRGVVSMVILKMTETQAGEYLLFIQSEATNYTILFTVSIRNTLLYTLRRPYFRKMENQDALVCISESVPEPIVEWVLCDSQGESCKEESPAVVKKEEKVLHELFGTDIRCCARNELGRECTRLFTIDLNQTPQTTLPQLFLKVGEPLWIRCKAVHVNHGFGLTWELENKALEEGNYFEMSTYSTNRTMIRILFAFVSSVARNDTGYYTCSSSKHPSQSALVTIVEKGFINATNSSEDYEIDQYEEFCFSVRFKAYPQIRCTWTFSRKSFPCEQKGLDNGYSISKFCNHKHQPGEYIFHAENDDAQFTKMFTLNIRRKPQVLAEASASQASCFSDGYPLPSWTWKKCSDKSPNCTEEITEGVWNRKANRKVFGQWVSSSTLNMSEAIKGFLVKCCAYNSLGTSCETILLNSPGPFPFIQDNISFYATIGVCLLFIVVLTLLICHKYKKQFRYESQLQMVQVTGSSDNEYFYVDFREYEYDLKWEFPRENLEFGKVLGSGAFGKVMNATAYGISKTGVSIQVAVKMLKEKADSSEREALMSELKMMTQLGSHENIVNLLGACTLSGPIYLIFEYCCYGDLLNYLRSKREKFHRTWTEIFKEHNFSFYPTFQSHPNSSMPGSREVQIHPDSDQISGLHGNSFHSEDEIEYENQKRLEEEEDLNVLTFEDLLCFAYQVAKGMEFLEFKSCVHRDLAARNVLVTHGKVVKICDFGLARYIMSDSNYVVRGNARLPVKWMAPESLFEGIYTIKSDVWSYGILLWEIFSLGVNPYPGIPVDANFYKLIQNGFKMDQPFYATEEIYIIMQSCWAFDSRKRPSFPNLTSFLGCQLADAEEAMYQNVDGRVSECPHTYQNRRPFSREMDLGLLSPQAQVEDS
The series can be described thus: Inhibition of Flt3 D835Y mutant (unknown origin) at 0.1 uM. In short, it runs like this:
(§4)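 Kinase selectivity panel of 298 kinases, test compound at 0.1 μM, percent inhibition reported.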

Series [12] is described as follows: Volume of distribution at steady state in rat at 1 mg/kg, iv and 5 mg/kg, po. It counts as ADME, organism-based. The following applies: in vivo, read-out: Vdss. In a few lines:
as §1

In series [13] the target is Mitogen-activated protein kinase kinase kinase 11 (Homo sapiens, UniProt Q16584). In words: Inhibition of MLK3 (unknown origin).
Chain of Mitogen-activated protein kinase kinase kinase 11 (Q16584 whole entry): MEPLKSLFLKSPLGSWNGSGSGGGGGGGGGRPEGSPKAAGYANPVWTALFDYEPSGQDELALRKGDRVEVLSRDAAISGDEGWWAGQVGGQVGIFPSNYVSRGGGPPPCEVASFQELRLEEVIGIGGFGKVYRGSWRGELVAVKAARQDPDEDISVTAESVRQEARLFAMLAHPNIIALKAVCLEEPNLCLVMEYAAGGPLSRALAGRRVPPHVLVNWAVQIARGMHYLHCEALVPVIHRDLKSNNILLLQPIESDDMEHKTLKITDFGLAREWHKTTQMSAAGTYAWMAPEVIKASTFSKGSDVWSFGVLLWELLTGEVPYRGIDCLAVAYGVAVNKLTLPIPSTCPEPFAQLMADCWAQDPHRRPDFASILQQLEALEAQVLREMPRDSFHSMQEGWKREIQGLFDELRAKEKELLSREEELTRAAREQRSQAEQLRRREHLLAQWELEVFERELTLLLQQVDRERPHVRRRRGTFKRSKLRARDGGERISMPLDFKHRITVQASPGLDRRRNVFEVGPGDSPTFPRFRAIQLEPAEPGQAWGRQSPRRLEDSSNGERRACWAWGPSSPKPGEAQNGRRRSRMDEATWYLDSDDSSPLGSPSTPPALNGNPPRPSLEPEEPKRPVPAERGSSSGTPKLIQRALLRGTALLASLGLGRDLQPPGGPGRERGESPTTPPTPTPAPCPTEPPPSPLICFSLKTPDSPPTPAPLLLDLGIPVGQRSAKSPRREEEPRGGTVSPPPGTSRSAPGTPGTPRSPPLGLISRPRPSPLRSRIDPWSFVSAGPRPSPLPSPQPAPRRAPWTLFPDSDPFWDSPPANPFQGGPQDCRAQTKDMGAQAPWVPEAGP
Series [14] concerns the target T3, Dual specificity mitogen-activated protein kinase kinase 4 (Homo sapiens, UniProt P45985).
T3 sequence (P45985 whole entry): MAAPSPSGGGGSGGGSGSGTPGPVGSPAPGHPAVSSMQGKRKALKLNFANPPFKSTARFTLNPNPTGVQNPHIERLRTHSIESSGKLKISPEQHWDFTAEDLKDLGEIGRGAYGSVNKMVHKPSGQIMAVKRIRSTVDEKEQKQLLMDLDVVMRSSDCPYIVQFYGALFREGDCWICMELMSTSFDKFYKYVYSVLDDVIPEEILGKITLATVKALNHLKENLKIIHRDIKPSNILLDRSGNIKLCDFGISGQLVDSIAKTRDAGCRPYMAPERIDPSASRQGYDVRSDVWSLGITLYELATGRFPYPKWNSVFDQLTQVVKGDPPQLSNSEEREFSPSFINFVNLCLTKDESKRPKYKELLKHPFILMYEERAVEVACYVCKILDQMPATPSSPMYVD
The series can be described thus: Inhibition of MKK4 (unknown origin).

The target of series [15] is Tyrosine-protein kinase SYK (Homo sapiens) (UniProt P43405). In words: Inhibition of Syk (unknown origin) at 0.1 uM. In short, it runs like this: as §4

For orientation: bioavailability means the share of a dose that reaches the circulation, judged against a reference dose that is usually intravenous. Usually IC50 stands for the midpoint of a concentration-inhibition curve. Broadly, the half-life is the time needed for the level to fall by half in the phase considered. As usually defined, the Papp A→B is how fast a substance crosses the layer from the apical side. One may read the inhibition as the percentage by which the read-out fell short of the control.

Chain of Mitogen-activated protein kinase 9 (P45984 whole entry): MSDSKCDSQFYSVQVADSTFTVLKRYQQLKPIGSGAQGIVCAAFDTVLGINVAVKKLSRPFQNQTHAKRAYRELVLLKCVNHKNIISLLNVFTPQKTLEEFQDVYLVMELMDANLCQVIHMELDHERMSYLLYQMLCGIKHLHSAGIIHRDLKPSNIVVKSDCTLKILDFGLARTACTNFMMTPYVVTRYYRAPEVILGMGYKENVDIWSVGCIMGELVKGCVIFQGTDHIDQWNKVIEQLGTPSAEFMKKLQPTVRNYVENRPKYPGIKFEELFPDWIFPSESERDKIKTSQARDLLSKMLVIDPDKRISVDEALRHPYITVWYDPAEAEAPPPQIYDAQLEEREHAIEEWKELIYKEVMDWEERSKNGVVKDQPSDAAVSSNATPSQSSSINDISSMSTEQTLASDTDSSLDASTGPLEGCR

With `N#Cc1ccnc(Nc2cc(C3CCN(C4COC4)CC3)cc(N3CCC(F)(F)C3)n2)c1`, the results for the bioavailability in series [1], in series [7] and in series [9] were 45%, 32% and 19%, respectively. Also, the 50% inhibitory concentration (IC50) in series [2] was 514 nM; in series [5] it was more than 5000 nM; in [6], 67.8 nM; in series [8], 107 nM; in series [13], 602 nM; in series [14], more than 5000 nM. Besides, the figures for the half-life in series [3], in series [4] and in series [10] were 2.4 h, 4 h and 1.8 h, respectively. Further, the Activity result with Mus musculus and with DRG neuron was “Dose-dependent effect” in each case. Further, the apical-to-basolateral permeability (Papp A→B) at 5 µM in the series on MDR1 stood at 6 ×10⁻⁶ cm/s. The inhibition in series [11] and in series [15] was more than 80% throughout. Besides, the Vd in series [12] stood at 3.7 L/kg.

The values are drawn from ChEMBL document CHEMBL3393025, “Discovery of dual leucine zipper kinase (DLK, MAP3K12) inhibitors with activity in neurodegeneration models” (J Med Chem, 2015).
